EBI2 antag – antagonists of human EBI2 receptor; EBI2 beta-arrestin recruitment, luminescence, 7a,25-OHC stimulated; inhibition, % at 5 µM; AID 651636; 0.81% of 360,000 active; P32249; in the data active = inhibition above about 38%;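 note: enzyme fragment complementation signal reports receptor beta-arrestin coupling in cells; 0% = agonist plus DMSO wells and 100% = wells without agonist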
FXN GAA850 act – activators of GAA850 frataxin (FXN) promoter; HEK293 lucGAA850 FXN promoter luciferase reporter, 24 h; percent of 10 µM SAHA response; activation, % at 6 µM; 0.56% of 360,000 active; AID 540364;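 active = activation above the average of all compounds screened plus 3 SD, cutoff fixed separately per campaign, cut at about 7.5% in these data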;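 note: 0% = DMSO wells and 100% = 10 µM SAHA wells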
APJ ag – agonists of human APJ apelin receptor; CHO-K1 APJ PathHunter beta-arrestin, luminescence; 0% DMSO wells, 100% apelin; activation, % at 20 µM; 0.11% of 330,000 active; AID 2520;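 active = activation more than six SD over the plate average, tested at 20 µM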;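 note: 0% = DMSO alone and 100% = apelin-13 at 10 nM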
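system = engineered CHO-K1 APJ arrestin reporter cells | input = 1000 cells per well | timing = overnight seeding, 90 min compound at 25 °C, 1 h detection | measured by = enzyme-fragment complementation luminescence | read-out = beta-arrestin recruitment to APJ as agonist activity, luminescent signal | control set = negative DMSO alone, positive Apelin-13 at 10 nM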
CXCR6 block – blocks human CXCR6 beta-arrestin recruitment; O00574; CHO-K1 PathHunter CXCR6 beta-arrestin, luminescence; inhibition, % at 20 µM; 0.36% of 360,000 active; AID 602244; in the data active = inhibition above about 34%, passing the limit was not always enough;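 note: antagonist mode with CXCL16 agonist at 10 nM final; 0% = 10 nM CXCL16 with DMSO and 100% = unstimulated wells without agonist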
APJ antagonist – antagonists of human APJ apelin receptor; CHO-K1 APJ beta-arrestin complementation, luminescence; inhibition, % at 20 µM; 0.32% of 330,000 active; P35414;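 active = inhibition above about 40% at 20 µM, limit read from the data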;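 note: cells challenged with 10 nM apelin-13 agonist together with compound; plate controls were apelin-13 plus DMSO wells for no effect and DMSO wells lacking apelin-13 for full effect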
CCR6 antagonist – blocks CCL20-driven beta-arrestin recruitment at human CCR6; P51684; CHO-K1 CCR6 PathHunter beta-arrestin, luminescence, CCL20-stimulated; inhibition, % at 20 µM; 0.49% of 340,000 active; AID 493098;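 active = compounds whose inhibition of the agonist-driven luminescence signal at 20 µM reaches about 50%, limit read from the data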;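 note: cells stimulated with CCL20 at 14 nM final; plate controls were DMSO with CCL20 for no effect and DMSO without agonist for full effect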
Target sequence (P51684 whole entry, looked up): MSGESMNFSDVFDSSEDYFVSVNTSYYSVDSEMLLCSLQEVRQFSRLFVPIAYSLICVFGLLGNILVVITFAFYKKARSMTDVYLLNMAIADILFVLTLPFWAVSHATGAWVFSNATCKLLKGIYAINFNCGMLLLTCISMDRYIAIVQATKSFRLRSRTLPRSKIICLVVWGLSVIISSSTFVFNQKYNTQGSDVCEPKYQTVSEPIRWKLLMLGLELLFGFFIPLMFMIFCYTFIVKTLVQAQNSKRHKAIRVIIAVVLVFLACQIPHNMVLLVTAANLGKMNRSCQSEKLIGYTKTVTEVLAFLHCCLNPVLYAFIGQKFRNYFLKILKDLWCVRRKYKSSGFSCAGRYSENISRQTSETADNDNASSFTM
APJ antag conf – confirmation of human APJ apelin receptor antagonists; AID 2766; APJ beta-arrestin recruitment, luminescence, antagonist mode; shares compounds with APJ antagonist; 66% of 950 active; inhibition, % at 20 µM; in the data active = inhibition above about 50%
An asterisk follows results filed as active; x = no result given. A selection: hits, their analogues and other compounds. The true share with any hit is near 2%.

SMILES	EBI2 antag	FXN GAA850 act	APJ ag	CXCR6 block	APJ antagonist	CCR6 antagonist	APJ antag conf
CCOc1cc(CNCCO)cc(Br)c1OCc1ccccc1Cl	2	2	0	-10	-17	12	x
COc1cc(/C=C2\SC(=S)N(NC(=O)c3cccc(O)c3)C2=O)ccc1O	13	0	-8	42*	41*	56*	95*
Nc1nnc(SCC(=O)Nc2ccc(Cl)c(C(=O)O)c2)s1	0	3	-4	-22	46*	-2	35
CC1(C)Cc2nc3sc4c(=O)n(Cc5ccccc5)cnc4c3cc2CS1	12	6	-1	2	59*	12	20
Cc1ccc(C)c(S(=O)(=O)Nc2ccc(O)c(C(=O)O)c2)c1	-5	2	0	4	48*	-3	36
O=CNc1ccc2c(c1)Cc1cccc(NC=O)c1-2	-6	1	x	-8	x	3	x
O=C1C=C(c2ccccc2)C[C@@H](c2ccc(Cl)cc2)C1	23	-2	-5	1	5	38	x
COc1ccc(N2CCOCC2)c(NC(=O)c2ccc3c(c2)OCO3)c1	-4	2	-1	1	51*	20	30
CC1=NN(c2ccccc2)C(=O)/C1=C/C=C/C=C/N(C)C	10	-3	-8	49*	65*	58*	91*
CCCN1C(=O)/C(=C/c2ccncc2)SC1=S	-3	2	1	-7	-53	0	x
O=C(Nc1ncccc1O)c1ccc(NS(=O)(=O)c2ccc3[nH]c(=O)[nH]c3c2)cc1	-2	1	4	-2	-24	-11	x
CCc1ccc(CN2CCC(C(=O)Nc3ccc(Oc4ccccc4)nc3)CC2)o1	22	2	10	-1	-40	6	x
COc1ccc(C(=O)OCc2c(-c3ccccc3)ncc3ccccc23)cc1	10	3	-5	13	4	24	x
O=[N+]([O-])c1ccc(S(=O)(=O)c2ccccc2)nc1	-13	-3	6	52*	43*	71*	51*
CN(NS(=O)(=O)c1ccccc1)C(=O)c1ccccc1	5	1	x	3	x	8	x
CCN1/C(=C/C=C/c2sc3ccccc3[n+]2CC)Sc2ccccc21	2	-7	6	19	49*	38	121*
COc1cc(/C=C2\SC(=S)N(C(C(=O)O)c3ccccc3)C2=O)ccc1O (centres undefined)	0	1	-10	42*	50*	47	91*
N#Cc1c(N)n(CCc2ccc(F)cc2)c2nc3ccccc3nc12	12	0	-1	14	65*	20	-7
COC(=O)C(Cc1cccc(C)n1)(c1ccccc1)c1ccccc1	0	1	x	14	x	20	x
S=C1NCCc2ccccc2C1c1ccccc1Cl (centres undefined)	9	-2	-11	35	44*	52*	87*
COc1cc(N(C(C)=O)c2ccc(O)c(C(=O)O)c2)c2ncccc2c1	-39	-1	x	-11	x	x	x
N#Cc1ccccc1C[C@H](N)C(=O)NC[C@H]1O[C@@H](n2cnc3c(N)ncnc32)[C@H](O)[C@@H]1O	-1	x	x	-12	x	x	x
Cc1ccc(N=C2C(=O)Nc3c(C)cccc32)cc1	11	2	-9	18	43*	58*	95*
Cc1ccc2oc(C(=O)NCc3ncc(C)[nH]3)c(C)c2c1	4	-2	-9	8	-8	-1	x
Cc1ccc(C)c(NC(=S)N/N=C2/CCCCc3ccccc32)c1	30	0	-10	27	47*	34	84*
CC1=NN(c2ccc(C)cc2)C(=O)/C1=C\C=C\c1ccccc1	-6	0	-1	5	8	12	x
N/C(=N\OC(=O)c1ccc2c(c1)OCO2)c1cccc([N+](=O)[O-])c1	-12	4	6	-20	-38	-5	x

Compound activity (PubChem BioAssay)
